Published values pooled from the literature.
Target: Histamine H1 receptor (HRH1, Homo sapiens, UniProt P35367)

With `CN1CCC(=C2c3ccccc3CCc3cccnc32)CC1` the Ki was 0.0631 nM (cell-free assay).
For `CN(C)c1ccc(/C=C/C=C2\CCc3ccc(OCc4ccc(OCCCN5CCCCC5)cc4)cc3C2=O)cc1`, the Ki was 1840 nM (ligand displacement, radioligand; cell membranes).
For `CN1CCC(=C2c3ccccc3CCc3ccccc32)CC1`, the Ki was 0.251 nM (cell-free assay, radioligand).
`O=C1NC(=O)C(c2ccccc2)(c2ccc(OCCCN3CCCCC3)cc2)N1` (stereo not shown) gave a Ki of 6150 nM (ligand displacement, radioligand; cell membranes).
With `CCc1nc2cc(OCCCCN3CCC(c4cccc(Cl)c4Cl)CC3)ccc2s1` the Ki was 690 nM (ligand displacement, radioligand).
`O=C1CCCc2cc(OCc3ccc(OCCCN4CCCCC4)cc3)ccc21` gave a Ki of 1970 nM (ligand displacement, radioligand; cell membranes).
The Ki of `CN1CCC(=C(c2ccccc2)c2ccccc2)CC1` is reported as 3.16 nM (cell-free assay, radioligand).
For `CCCCN1CCC(COC(=O)c2ccc(N)c(OCF)c2)CC1`, the Ki was > 10000 nM (cell-free assay, radioligand).
`CN1CCN(C2c3ccccc3CCc3ccccc32)CC1` gave a Ki of 2 nM (cell-free assay, radioligand).
The Ki of `O=C1CCCc2ccc(OCCCN3CCCCC3)cc21` is reported as 3720 nM (ligand displacement, radioligand; cell membranes).
For `Cc1nc2cc(OCCCCN3CCN(c4cccc(Cl)c4Cl)CC3)ccc2s1`, the Ki was 57 nM (ligand displacement, radioligand).
`CCCNc1nc2ccccc2n1Cc1ccc(Cl)cc1` gave a Ki of 6.2 nM (cell-free assay, radioligand).
`CN(C)c1ccc(/C=C2\CCc3ccc(OCc4ccc(OCCCN5CCCCC5)cc4)cc3C2=O)cc1` has a Ki of 4230 nM (ligand displacement, radioligand; cell membranes).
